# From PubChem
# Hits are enriched below; roughly 6.1% of the tested compounds scored in any of these assays.
# RAM inhibit: yeast RAM network inhibition | S. cerevisiae dse1pr::URA3 reporter, 5-FOA growth OD615, 2 d; analog-sensitive cbk1-as2 kinase mutant strain | inhibition, % at 50 µM | hit rate 1.8% among 190,000;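 active = inhibition above a set limit, 3 SD over mean compound inhibition, cut at about 8.4% in these data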;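 also: 0% = DMSO-only wells with no growth and 100% = 10 µM 1-NA-PP1 full growth; inhibition rescues growth on 5-FOA so higher OD means more RAM inhibition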
# hDAT+cocaine: modulates human dopamine transporter uptake under cocaine; Q01959; LLC-PK1 hDAT cells, [14C]-dopamine uptake with cocaine IC80; actives deviate in either direction; B-score at 10 µM; hit rate 1.3% among 110,000;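 active = Z score or B-score, a plate-position-corrected score, falls beyond the plate's 99.7% confidence bounds, in either direction; inactive = both scores lie inside the 99.7% bounds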;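 also: scored against the spread of the other compound wells on the same plate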
# Target sequence (Q01959 whole entry, looked up): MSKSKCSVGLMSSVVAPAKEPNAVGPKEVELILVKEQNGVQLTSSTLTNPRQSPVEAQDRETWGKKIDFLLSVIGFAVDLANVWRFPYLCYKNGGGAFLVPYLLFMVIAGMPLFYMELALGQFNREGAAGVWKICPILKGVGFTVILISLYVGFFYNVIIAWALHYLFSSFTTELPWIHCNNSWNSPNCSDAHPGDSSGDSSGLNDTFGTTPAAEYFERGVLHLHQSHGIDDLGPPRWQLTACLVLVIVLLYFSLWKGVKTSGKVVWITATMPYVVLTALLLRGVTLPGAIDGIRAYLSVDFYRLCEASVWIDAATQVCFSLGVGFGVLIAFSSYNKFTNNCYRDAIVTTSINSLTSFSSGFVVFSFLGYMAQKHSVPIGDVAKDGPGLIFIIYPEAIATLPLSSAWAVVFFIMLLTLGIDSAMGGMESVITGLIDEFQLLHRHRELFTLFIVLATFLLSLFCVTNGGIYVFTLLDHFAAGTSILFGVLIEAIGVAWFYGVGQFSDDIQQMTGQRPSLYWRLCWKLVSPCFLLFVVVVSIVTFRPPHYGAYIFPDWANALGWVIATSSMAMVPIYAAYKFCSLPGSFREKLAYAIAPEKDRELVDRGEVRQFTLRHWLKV
# Measles CPE: protection of cells from measles virus | Measles virus-infected cells, CPE protection, absorbance | protection (pct of control), % at 4 µM | hit rate 1.5% among 140,000; in the data active = protection mostly above about 24%, no sharp cut-off; inactive = mostly below about 26%
# WT yeast gro inh: growth inhibition of WT yeast, mitochondrial fusion screen. mitochondrial fusion phenotypic screen, WT strain. inhibition, % at 10 µM. hit rate 2.1% among 190,000; in the data active = inhibition above about 58%; tested in S. cerevisiae
# Yeast life ext: extends the lifespan of yeast. S. cerevisiae growth with nicotinamide, OD615; deaD strain in restrictive glucose medium. inhibition of the nicotinamide effect, % at 10 µM. hit rate 0.68% among 130,000;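 active = inhibition above a set limit, placed 3 SD over the median of all compounds, cut at about 26% in these data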;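 also: 0% = nicotinamide-treated wells and 100% = cells grown without nicotinamide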
#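 Material: Modified budding yeast, DeaD strain | Medium: Restrictive glucose medium | Probe or stimulus: 1.5 mM nicotinamide | Dosing: Single dose 10 µM compound, 0.25% DMSO | Times: 48 h at 30 °C | Technique: OD615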
# BB579 growth dn: chemicals that inhibit yeast BB579 growth in restrictive medium (lifespan-shortening candidates). inhibition, % at 10 µM. S. cerevisiae BB579 growth, OD615, 48 h. hit rate 0.51% among 140,000;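 active = inhibition above a set limit, 3 SD over the mean compound inhibition, cut at about 44% in these data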
#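 System: Saccharomyces cerevisiae DeaD strain BB579, replicative lifespan model yeast. Buffer or medium: restrictive glucose-based CSMM-D medium. Doses: one dose, 10 µM compound with 0.25% DMSO. Timing: 4 h preincubation and 48 h exposure at 30 °C. Detection: turbidity as optical density at 615 nm. Benchmarks: amphotericin B 10 µg/mL, positive.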
# * marks the source's active call; other numbers are inactive results; x = not tested or not shown.
SMILES,RAM inhibit,hDAT+cocaine,Measles CPE,WT yeast gro inh,Yeast life ext,BB579 growth dn
O=C(Cc1cccs1)NNC(=S)NC(=O)c1ccccc1,0,x,7,11,7,86*
O=C(COC(=O)Cc1ccc(S(=O)(=O)N2CCCCC2)s1)Nc1ccc2c(c1)OCO2,9.4*,-1.9,5,7,-15,-30
COC(=O)/C=C/CSC1=N/C(=C/c2ccc(-n3cncn3)cc2)C(=O)N1,2,-0.26,19,10,-21,-39
CC(C)Cn1c(CN2CCCCC2C)nc2c1c(=O)n(C)c(=O)n2C (stereo not given),2,0.039,19,-10,-3,-1
CCOc1cc(N2CCOCC2)c(OCC)cc1NC(=O)c1ccc(OCc2c(C)noc2C)c(OC)c1,8.7*,x,26,5,2,-54
O=C(NCc1ccco1)c1ccc(COCC(F)(F)C(F)F)cc1,0,0.89,33*,-24,-4,-35
O=S(=O)(/C=C/c1ccccc1)NC1CCCCCCC1,2,x,5,26,27*,-46
Cc1ccc(-n2nc3c(Cl)nnc(C)c3c2C)cc1,3,x,19,8,1,1
CC[n+]1c(/C=C/Nc2ccccc2)sc2ccccc21,0,-0.65,4,-1,5,-9
CCOc1ccccc1C(=O)Nc1ccccc1O,0,0.024,11,51,-27,-20
CC12CCC(c3c(C(=O)O)nn(-c4ccc(F)cc4)c31)C2(C)C (stereo not given),0,-0.65,1,59*,4,-30
CCCCn1c(NC(C)CC)nc2c1c(=O)[nH]c(=O)n2C (stereo not given),0,1,16,0,-12,-9
C=C(C)Cn1c(SCC)nc2ccccc2c1=O,0,-0.81,28*,-3,-24,-12
O=C(CCn1c(=O)c2ccccc2n(CC(=O)NCCC2=CCCCC2)c1=O)NCc1ccco1,3,-0.27,12,-35,-7,-13
CC(=O)Nc1ccc2nc(-c3ccccc3)cn2c1,2,x,19,-6,4,-26
Cc1ccc(COn2c(-c3ccc(Cl)cc3Cl)nc3ncccc32)cc1,-2,0.25,13,71*,-7,-25
O=C(Oc1ccc(N(Cc2cccs2)C2=NS(=O)(=O)c3ccccc32)cc1)c1ccccc1F,4,0.83,28*,14,-2,-65
Cc1cccc(Nc2nc(-c3cccs3)cs2)n1,0,1.7,23,72*,x,-58
Cc1ccc(C(=O)NC(=S)NCC(=O)c2ccccc2)cc1,3,-1.1,11,61*,-12,-29
CCOC(=O)c1c(NC(=O)CSc2nnc3c(Cl)cc(Cl)cn23)sc2c1CCC2,3,x,6,15,0,-56
CCCOC(=O)C1=C(C)NC2=C(C(=O)C(C(=O)OC)C(C)C2)C1c1ccc(N(CC)CC)cc1 (stereo not given),1,-1.3,3,-4,-1,-25
CC(c1ccc(F)cc1)n1c(Cn2ncc3ccccc3c2=O)n[nH]c1=S (stereo not given),2,x,x,-11,x,x
C=C(C)COc1ccc(-c2n[nH]c(C)c2Oc2ccccc2OC)c(O)c1,5,3,25,10,-2,-25
O=C(CCc1ccc(Oc2cc([N+](=O)[O-])cc([N+](=O)[O-])c2)cc1)N1CCCCCC1,6,x,6,66*,8,-40
O=C(Cc1cscn1)c1ccc(O)cc1O,-1,1.2,36*,-12,-6,10
SMILES,RAM inhibit,hDAT+cocaine,Measles CPE,WT yeast gro inh,Yeast life ext,BB579 growth dn
COc1ccc(C(=O)N/N=C/c2sc3ccccc3c2O)cc1,0,x,3,-8,-2,85*
CCOc1ccc(NC(=O)CSc2nc(C)cc(C)n2)cc1,1,0.69,16,-9,x,-11
Cc1ccc2cccc(Oc3cnccn3)c2n1,1,-1.9*,6,7,3,-24
CC(NC(=S)Nc1ccc(OC(F)F)c(Cl)c1)C(C)(C)C (stereo not given),0,x,x,47,x,x
COC(=O)C1=NNC2(c3ccc(Cl)cc3)C(=O)N(c3ccccc3)C(=O)C12 (stereo not given),4,x,5,-1,15,-9
C/C(CCN1CCc2nc(-c3ccccc3)c(-c3ccccc3)cc2C1)=N\O[C@@H](C)c1cn([C@H](CO)Cc2ccccc2)nn1,2,x,4,-5,1,-37
NNc1nc2c(Cl)c(Cl)ccc2s1,2,x,11,78*,-7,-11
COc1cc(OC)c(OC)cc1CN(C)C(c1ccccc1)c1nnnn1-c1ccccc1C (stereo not given),1,1,10,24,-4,-63
COc1ccc(C=C(c2ccc(OC)cc2)c2ccc(OC)cc2)cc1,8.5*,0.072,0,37,-2,-67
Cc1ccc(C(=O)NC(=S)Nc2cccc(NC(=O)c3ccccc3)c2)cc1[N+](=O)[O-],10*,x,6,-8,-3,-9
O=C(NCC1(c2ccccc2)CCCC1)C1(c2ccccc2)CCCC1,1,1.3,13,83*,x,-10
COc1cccc(CN(CC2CCCO2)S(=O)(=O)c2ccc(S(=O)(=O)NCC3CCCO3)cc2)c1OC (stereo not given),0,2,10,3,-11,-51
CC(C)(C)c1ccc(-c2nnc(NC(=O)c3ccccc3)s2)cc1,2,-0.41,11,0,10,-46
CC(=O)Nc1ccc(S(=O)(=O)C(C#N)c2nc3ccccc3nc2NCCN2CCOCC2)cc1 (stereo not given),3,x,x,-10,x,x
CCCn1c(N2CCC(Cc3ccccc3)CC2)nc2c1c(=O)[nH]c(=O)n2C,-1,-0.22,32,68*,-5,-27
CCC1C(=O)N=C(SCC(=O)Nc2ccc(S(N)(=O)=O)cc2)NC1=O (stereo not given),0,x,x,10,x,x
O=C(COc1ccc2ccc(=O)oc2c1)N1CCc2ccccc21,3,x,x,-11,x,x
Cc1ccc2ccccc2c1NC(=O)Cn1nnc(-c2cccnc2)n1,2,x,x,-11,x,x
Cn1c(N)c(C#N)c2c(c1=S)CSC(C)(C)C2,0,-7.8*,5,-7,-12,-20
CN1CCC(OC(=O)COc2ccc(C(C)(C)C)cc2)CC1,0,x,19,16,-2,-64
C=CCNC(=O)c1onc(CSc2cc(C)ccc2C)c1C(=O)O,1,-0.35,34*,-2,-1,-62
CC(=O)n1cc([C@H]2C=C(C(=O)NCc3ccccc3)O[C@@H](OCCCCO)C2)c2ccccc21,8.8*,1,x,-5,x,x
NS(=O)(=O)c1ccc(Nc2nc3ccccc3nc2NS(=O)(=O)c2cccc([N+](=O)[O-])c2)cc1,8.6*,x,x,-6,x,x
Cc1ccccc1C(C(=O)NC1CCCC1)N(C(=O)Cc1cccs1)c1ccc2c(c1)OCCO2 (stereo not given),3,-0.53,19,22,-9,-52
